Results as given in ChEMBL document CHEMBL1212901, “Dimethylaminopyridine derivatives of lupane triterpenoids are potent disruptors of mitochondrial structure and function” (2010).
Calls of active or inactive are those of the source. The rule behind the calls is not given here.

Assays:
[1] = Antiproliferative activity against human WM793 cells after 3 days by SRB assay; type: functional; conditions: read-out: ED50 (the source's name)
Summary of the method: (§1)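 WM3211 or WM793 melanoma cells in high-glucose DMEM with 8% Fetal Clone III, 3.5% horse serum and 5 mM Glutamax. Seeded at 20,000 cells/ml and rested 24 h. Serial 1:1 dilutions from 2 mg/ml DMSO stocks, incubated 72 h. Vehicle 0.2% DMSO. Cells fixed and stained with 0.5% SRB, dye eluted in Tris pH 10, A540 read. ED50 is the 50%-of-vehicle value taken from mean curves of three independent experiments.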

[2] = Antiproliferative activity against human WM3211 cells after 3 days by SRB assay; type: functional; conditions: read-out: ED50 (the source's name); summary of the method: as §1
[3] = tested on: WM3211; test: Induction of apoptosis in human WM3211 cells assessed as mitochondrial depolarization upto 4 ug/ml by flow cytometry; type: functional, cell-based
Summary of the method: (§2)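 Cells suspended at 30,000 cells/ml in culture medium and exposed to compound at the single top test concentration for 5 h. TMRM added to 100 nM final for a further 60 min, then analysed by flow cytometry without medium replacement. Fluorescence given as percent of the DMSO vehicle control for each line. Mean of three independent experiments, SEM.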

[4] = tested on: WM3211; test: Induction of apoptosis in human WM3211 cells assessed as mitochondrial fragmentation upto 4 ug/ml by flow cytometry; type: functional, cell-based
[5] = tested on: WM793; test: Induction of apoptosis in human WM793 cells assessed as change in fluorescence intensity using TMRM labeling by flow cytometry; type: functional, cell-based; summary of the method: as §2
[6] = tested on: WM793; test: Induction of apoptosis in human WM793 cells assessed as mitochondrial fragmentation upto 4 ug/ml by flow cytometry; type: functional, cell-based
[7] = tested on: WM793; test: Induction of apoptosis in human WM793 cells assessed as reduction in mitochondrial polarization upto 4 ug/ml by flow cytometry; type: functional, cell-based; summary of the method: as §2
[8] = tested on: WM3211; test: Induction of apoptosis in human WM3211 cells assessed as change in fluorescence intensity using TMRM labeling by flow cytometry; type: functional, cell-based; summary of the method: as §2
[9] = tested on: WM3211; test: Induction of apoptosis in human WM3211 cells assessed as change in mitochondrial morphology upto 4 ug/ml by flow cytometry; type: functional, cell-based
[10] = Antiproliferative activity against human WM3211 cells at 4 ug/ml after 3 days by SRB assay; type: functional
Summary of the method: (§3)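 SRB proliferation in WM3211 or WM793 cells at the top concentration of the dilution series, after three days of exposure. Cells seeded at 20,000 cells/ml, with compound added after 24 h recovery. Vehicle control 0.2% DMSO. Growth read as A540 of Tris-eluted SRB and expressed as percent of vehicle control.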

[11] = Antiproliferative activity against human WM793 cells at 4 ug/ml after 3 days by SRB assay; type: functional; summary of the method: as §3
[12] = tested on: WM793; test: Induction of apoptosis in human WM793 cells assessed as vacuolization upto 4 ug/ml by flow cytometry; type: functional, cell-based

| Structure (SMILES) | Activity [3] | EC50 ([1]; Homo sapiens, WM793, 72 h) | Activity [5] | Activity [7] | EC50 ([2]; Homo sapiens, WM3211, 72 h) | Activity [8] | Activity [9] | also measured |
| --- | --- | --- | --- | --- | --- | --- | --- | --- |
| C=C(C)[C@@H]1CC[C@]2(CO)CC[C@]3(C)[C@H](CC[C@@H]4[C@@]5(C)CC[C@H](OC(=O)C[n+]6ccc(N(C)C)cc6)C(C)(C)[C@@H]5CC[C@]43C)[C@@H]12 [listing 1 of 3 here] |  |  |  |  |  |  |  | EC50 [1]: 1900 nM; EC50 [2]: 300 nM |
| C=C(C)[C@@H]1CC[C@]2(COC(=O)C(C)[n+]3ccc(N(C)C)cc3)CC[C@]3(C)[C@H](CC[C@@H]4[C@@]5(C)CC[C@H](OC(=O)C(C)[n+]6ccc(N(C)C)cc6)C(C)(C)[C@@H]5CC[C@]43C)[C@@H]12 (stereo partly drawn) | Active | 500 nM | Active | Active | 500 nM |  |  | Activity [4]: Active; Activity [6]: Active |
| C=C(C)[C@@H]1CC[C@]2(CO)CC[C@]3(C)[C@H](CC[C@@H]4[C@@]5(C)CC[C@H](OC(=O)C[n+]6ccc(N(C)C)cc6)C(C)(C)[C@@H]5CC[C@]43C)[C@@H]12 [listing 2 of 3 here] |  | 2500 nM |  |  | 600 nM |  |  |  |
| C=C(C)[C@@H]1CC[C@]2(COC(=O)C(C)[n+]3ccc(N(C)C)cc3)CC[C@]3(C)[C@H](CC[C@@H]4[C@@]5(C)CC[C@H](O)C(C)(C)[C@@H]5CC[C@]43C)[C@@H]12 (stereo partly drawn) | Active | 2600 nM |  |  | 800 nM | Active | Active |  |
| C=C(C[n+]1ccc(N(C)C)cc1)[C@@H]1CC[C@]2(C(=O)O)CC[C@]3(C)[C@H](CC[C@@H]4[C@@]5(C)CC[C@H](OC(=O)C[n+]6ccc(N(C)C)cc6)C(C)(C)[C@@H]5CC[C@]43C)[C@@H]12 [listing 1 of 3 here] |  |  |  |  |  |  |  | EC50 [1]: > 4700 nM; EC50 [2]: > 4700 nM |
| C=C(C[n+]1ccc(N(C)C)cc1)[C@@H]1CC[C@]2(C(=O)O)CC[C@]3(C)[C@H](CC[C@@H]4[C@@]5(C)CC[C@H](OC(=O)C[n+]6ccc(N(C)C)cc6)C(C)(C)[C@@H]5CC[C@]43C)[C@@H]12 [listing 2 of 3 here] | inactive |  | Active |  |  | Active | inactive |  |
| C=C(C)[C@@H]1CC[C@]2(C(=O)O)CC[C@]3(C)[C@H](CC[C@@H]4[C@@]5(C)CC[C@H](OC(=O)C[n+]6ccc(N(C)C)cc6)C(C)(C)[C@@H]5CC[C@]43C)[C@@H]12.[Br-] |  | 5700 nM | Active |  | 2600 nM | Active | Active | Activity [10]: 40%; Activity [11]: 40% |
| C=C(C)[C@@H]1CC[C@]2(CO)CC[C@]3(C)[C@H](CC[C@@H]4[C@@]5(C)CC[C@H](OC(=O)C[n+]6ccc(N(C)C)cc6)C(C)(C)[C@@H]5CC[C@]43C)[C@@H]12 [listing 3 of 3 here] | Active |  |  | Active |  |  | Active | Activity [12]: Active |
| C=C(C)[C@@H]1CC[C@]2(COC(=O)C(CC)[n+]3ccc(N(C)C)cc3)CC[C@]3(C)[C@H](CC[C@@H]4[C@@]5(C)CC[C@H](OC(=O)C(CC)[n+]6ccc(N(C)C)cc6)C(C)(C)[C@@H]5CC[C@]43C)[C@@H]12 (stereo partly drawn) | Active | 500 nM | Active | Active | 300 nM |  |  | Activity [4]: Active; Activity [6]: Active |
| C=C(C[n+]1ccc(N(C)C)cc1)[C@@H]1CC[C@]2(COC(=O)C(C)[n+]3ccc(N(C)C)cc3)CC[C@]3(C)[C@H](CC[C@@H]4[C@@]5(C)CC[C@H](OC(=O)C(C)[n+]6ccc(N(C)C)cc6)C(C)(C)[C@@H]5CC[C@]43C)[C@@H]12 (stereo partly drawn) [listing 1 of 3 here] | inactive |  | Active |  |  | Active | inactive |  |
| C=C(C)[C@@H]1CC[C@]2(COC(=O)C[n+]3ccc(N(C)C)cc3)CC[C@]3(C)[C@H](CC[C@@H]4[C@@]5(C)CC[C@H](OC(=O)C[n+]6ccc(N(C)C)cc6)C(C)(C)[C@@H]5CC[C@]43C)[C@@H]12 [listing 1 of 3 here] |  |  |  |  |  |  |  | EC50 [1]: 500 nM; EC50 [2]: 500 nM |
| C=C(C)[C@@H]1CC[C@]2(COC(=O)C[n+]3ccc(N(C)C)cc3)CC[C@]3(C)[C@H](CC[C@@H]4[C@@]5(C)CC[C@H](OC(=O)C[n+]6ccc(N(C)C)cc6)C(C)(C)[C@@H]5CC[C@]43C)[C@@H]12 [listing 2 of 3 here] | Active |  | Active | Active |  |  |  | Activity [4]: Active; Activity [6]: Active |
| C=C(C)[C@@H]1CC[C@]2(COC(=O)CC[n+]3ccc(N(C)C)cc3)CC[C@]3(C)[C@H](CC[C@@H]4[C@@]5(C)CC[C@H](OC(=O)CC[n+]6ccc(N(C)C)cc6)C(C)(C)[C@@H]5CC[C@]43C)[C@@H]12 | Active | 800 nM | Active | Active | 600 nM |  |  | Activity [4]: Active; Activity [6]: Active |
| C=C(C)[C@@H]1CC[C@]2(COC(=O)C[n+]3ccc(N(C)C)cc3)CC[C@]3(C)[C@H](CC[C@@H]4[C@@]5(C)CC[C@H](OC(=O)C[n+]6ccc(N(C)C)cc6)C(C)(C)[C@@H]5CC[C@]43C)[C@@H]12 [listing 3 of 3 here] |  | 400 nM |  |  | 400 nM |  |  |  |
| C=C(C[n+]1ccc(N(C)C)cc1)[C@@H]1CC[C@]2(COC(=O)C(C)[n+]3ccc(N(C)C)cc3)CC[C@]3(C)[C@H](CC[C@@H]4[C@@]5(C)CC[C@H](OC(=O)C(C)[n+]6ccc(N(C)C)cc6)C(C)(C)[C@@H]5CC[C@]43C)[C@@H]12 (stereo partly drawn) [listing 2 of 3 here] |  | > 3500 nM |  |  | > 3500 nM |  |  |  |
| C=C(C[n+]1ccc(N(C)C)cc1)[C@@H]1CC[C@]2(C(=O)O)CC[C@]3(C)[C@H](CC[C@@H]4[C@@]5(C)CC[C@H](OC(=O)C[n+]6ccc(N(C)C)cc6)C(C)(C)[C@@H]5CC[C@]43C)[C@@H]12 [listing 3 of 3 here] |  | > 4400 nM |  |  | > 4400 nM |  |  |  |
| C=C(C[n+]1ccc(N(C)C)cc1)[C@@H]1CC[C@]2(C(=O)O)CC[C@]3(C)[C@H](CC[C@@H]4[C@@]5(C)CC[C@H](O)C(C)(C)[C@@H]5CC[C@]43C)[C@@H]12 | inactive | > 6100 nM | Active |  | > 6100 nM | Active | inactive |  |
| C=C(C[n+]1ccc(N(C)C)cc1)[C@@H]1CC[C@]2(COC(=O)C(C)[n+]3ccc(N(C)C)cc3)CC[C@]3(C)[C@H](CC[C@@H]4[C@@]5(C)CC[C@H](OC(=O)C(C)[n+]6ccc(N(C)C)cc6)C(C)(C)[C@@H]5CC[C@]43C)[C@@H]12 (stereo partly drawn) [listing 3 of 3 here] |  |  |  |  |  |  |  | EC50 [1]: > 3800 nM; EC50 [2]: > 3800 nM |
| C=C(C)[C@@H]1CC[C@]2(COC(=O)CCC[n+]3ccc(N(C)C)cc3)CC[C@]3(C)[C@H](CC[C@@H]4[C@@]5(C)CC[C@H](OC(=O)CCC[n+]6ccc(N(C)C)cc6)C(C)(C)[C@@H]5CC[C@]43C)[C@@H]12 | Active | 1300 nM |  | Active | 700 nM | Active | Active |  |
